In ChEMBL document CHEMBL4351014, “Bis(het)aryl-1,2,3-triazole quinuclidines as α7 nicotinic acetylcholine receptor ligands: Synthesis, structure affinity relationships, agonism activity, [18F]-radiolabeling and PET study in rats” (Eur J Med Chem, 2019):

Tests used:
[1] = Drug uptake in rat brain frontal cortex at 7.3 +/- 0.44 MBq, iv pretreated with alpha7 nAChR antagonist methyllycaconitine for 15 mins followed by compound addition and measured after 1 hr by gamma counting analysis; type: organism-based; details: in vivo
How it was run: (§1)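 Male Wistar rats (250-300 g, n=6 per group) under isoflurane received 0.3 mL tracer i.v. via the penis vein; MLA groups got methyllycaconitine 1 mg/kg i.v. 15 min before. Decapitated at 1 h. Frontal cortex, hippocampus, hypothalamus, striatum and cerebellum weighed and gamma counted (48% efficiency). %ID/g calculated against standard dilutions of the injectate, mean ± SEM.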

[2] = Drug uptake in rat brain at 37MBq, iv administrated and measured during 71 mins of acquisition by PET-CT analysis; type: ADME, organism-based; details: in vivo
How it was run: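 Rats given a 37 MBq i.v. bolus and scanned on a microPET-CT for 71 min. Images reconstructed by 2-D OSEM; summed frames from 49-71 min shown.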

[3] = Drug uptake in rat brain striatum at 7.3 +/- 0.44 MBq, iv pretreated with alpha7 nAChR antagonist methyllycaconitine for 15 mins followed by compound addition and measured after 1 hr by gamma counting analysis; type: organism-based; details: in vivo; how it was run: as §1
[4] = Ratio of drug uptake in rat brain hippocampus to cerebellum at 7.3 +/- 0.44 MBq, iv and measured after 1 hr by gamma counting analysis; type: ADME, organism-based; details: in vivo
[5] = Drug uptake in rat brain hippocampus at 7.3 +/- 0.44 MBq, iv pretreated with alpha7 nAChR antagonist methyllycaconitine for 15 mins followed by compound addition and measured after 1 hr by gamma counting analysis; type: organism-based; details: in vivo; how it was run: as §1
[6] = Drug uptake in rat brain hypothalamus at 7.3 +/- 0.44 MBq, iv and measured after 1 hr by gamma counting analysis; type: ADME, organism-based; details: in vivo; how it was run: as §1
[7] = Drug uptake in rat brain cerebellum at 7.3 +/- 0.44 MBq, iv and measured after 1 hr by gamma counting analysis; type: ADME, organism-based; details: in vivo; how it was run: as §1
[8] = Stability of the compound in rat plasma measured up to 4 hrs by HPLC analysis; type: ADME, organism-based; details: read-out: Stability
How it was run: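 100 μL radiotracer mixed with 1 mL rat plasma at 37 °C. Acetonitrile added, organic layer filtered and analysed by radio-HPLC on a C18 column at 30 min, 1, 2 and 4 h. Repeated twice with different radiotracer preparations.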

[9] = Drug uptake in rat brain hypothalamus at 7.3 +/- 0.44 MBq, iv pretreated with alpha7 nAChR antagonist methyllycaconitine for 15 mins followed by compound addition and measured after 1 hr by gamma counting analysis; type: organism-based; details: in vivo; how it was run: as §1
[10] = Drug uptake in rat brain hippocampus at 7.3 +/- 0.44 MBq, iv and measured after 1 hr by gamma counting analysis; type: ADME, organism-based; details: in vivo; how it was run: as §1
[11] = Drug uptake in rat brain frontal cortex at 7.3 +/- 0.44 MBq, iv and measured after 1 hr by gamma counting analysis; type: ADME, organism-based; details: in vivo; how it was run: as §1
[12] = Drug uptake in rat brain striatum at 7.3 +/- 0.44 MBq, iv and measured after 1 hr by gamma counting analysis; type: ADME, organism-based; details: in vivo; how it was run: as §1
[13] = Drug uptake in rat brain cerebellum at 7.3 +/- 0.44 MBq, iv pretreated with alpha7 nAChR antagonist methyllycaconitine for 15 mins followed by compound addition and measured after 1 hr by gamma counting analysis; type: organism-based; details: in vivo; how it was run: as §1
[14] = Ratio of drug uptake in rat brain frontal cortex to cerebellum at 7.3 +/- 0.44 MBq, iv and measured after 1 hr by gamma counting analysis; type: ADME, organism-based; details: in vivo
[15] = Ratio of drug uptake in rat brain striatum to cerebellum at 7.3 +/- 0.44 MBq, iv and measured after 1 hr by gamma counting analysis; type: ADME, organism-based; details: in vivo
[16] = Stability of the compound in 0.9% sodium chloride/ethanol solution by HPLC analysis; type: physicochemical
[17] = Drug uptake in rat brain frontal cortex at 6.5 +/- 0.46 MBq, iv and measured after 1 hr by gamma counting analysis; type: ADME, organism-based; details: in vivo; how it was run: as §1
[18] = Drug uptake in rat brain hypothalamus at 6.5 +/- 0.46 MBq, iv pretreated with alpha7 nAChR antagonist methyllycaconitine for 15 mins followed by compound addition and measured after 1 hr by gamma counting analysis; type: organism-based; details: in vivo; how it was run: as §1
[19] = Drug uptake in rat brain hippocampus at 6.5 +/- 0.46 MBq, iv pretreated with alpha7 nAChR antagonist methyllycaconitine for 15 mins followed by compound addition and measured after 1 hr by gamma counting analysis; type: organism-based; details: in vivo; how it was run: as §1
[20] = Drug uptake in rat brain hippocampus at 6.5 +/- 0.46 MBq, iv and measured after 1 hr by gamma counting analysis; type: ADME, organism-based; details: in vivo; how it was run: as §1
[21] = Drug uptake in rat brain striatum […], iv and measured after 1 hr by gamma counting analysis; type: ADME, organism-based; details: in vivo; how it was run: as §1
[22] = Drug uptake in rat brain hypothalamus at 6.5 +/- 0.46 MBq, iv and measured after 1 hr by gamma counting analysis; type: ADME, organism-based; details: in vivo; how it was run: as §1
[23] = Drug uptake in rat brain cerebellum at 6.5 +/- 0.46 MBq, iv and measured after 1 hr by gamma counting analysis; type: ADME, organism-based; details: in vivo; how it was run: as §1
[24] = Stability of the compound in 100% ethanol measured up to 4 hrs by HPLC analysis; type: physicochemical
[25] = Drug uptake in rat brain striatum at 6.5 +/- 0.46 MBq, iv pretreated with alpha7 nAChR antagonist methyllycaconitine for 15 mins followed by compound addition and measured after 1 hr by gamma counting analysis; type: organism-based; details: in vivo; how it was run: as §1
[26] = Drug uptake in rat brain frontal cortex at 6.5 +/- 0.46 MBq, iv pretreated with alpha7 nAChR antagonist methyllycaconitine for 15 mins followed by compound addition and measured after 1 hr by gamma counting analysis; type: organism-based; details: in vivo; how it was run: as §1
[27] = Ratio of drug uptake in rat brain frontal cortex to cerebellum at 6.5 +/- 0.46 MBq, iv and measured after 1 hr by gamma counting analysis; type: ADME, organism-based; details: in vivo
[28] = Drug uptake in rat brain cerebellum at 6.5 +/- 0.46 MBq, iv pretreated with alpha7 nAChR antagonist methyllycaconitine for 15 mins followed by compound addition and measured after 1 hr by gamma counting analysis; type: organism-based; details: in vivo; how it was run: as §1

[18F]c1ccc(-c2ccc(-c3cn([C@H]4CN5CCC4CC5)nn3)s2)cn1
Drug uptake [1]: Active
Drug uptake [2]: Active
Drug uptake [3]: Active
Ratio [4]: 1.34
Drug uptake [5]: Active
Drug uptake [6]: 0.59 % ID/g
Drug uptake [7]: 0.58 % ID/g
remaining at 4 h [8]: > 95%
Drug uptake [9]: Active
Drug uptake [10]: 0.78 % ID/g
Drug uptake [11]: 0.85 % ID/g
Drug uptake [12]: 0.76 % ID/g
Drug uptake [13]: Active
Ratio [14]: 1.47
Ratio [15]: 1.31

[18F]Cc1ccc(-c2ccc(-c3cn([C@H]4CN5CCC4CC5)nn3)s2)cc1
Stability [16]: Unstable
Drug uptake [17]: 0.56 % ID/g
Drug uptake [18]: Active
Drug uptake [2]: Active
Drug uptake [19]: Active
Drug uptake [20]: 0.43 % ID/g
Drug uptake [21]: 0.44 % ID/g
Drug uptake [22]: 0.42 % ID/g
Drug uptake [23]: 0.44 % ID/g
remaining at 4 h [8]: > 95%
Stability [24]: Stable
Drug uptake [25]: Active
Drug uptake [26]: Active
Ratio [27]: 1.29
Drug uptake [28]: Active
